Laboratory results taken from PMC9643279 (Acta Pharmaceutica Sinica. B, 2022).

Key:
PGK1 [1] = conditions: read-out: IC50 (reported); reported as a PGK1 inhibitor; cited from earlier work
PGK1 [2] = target: T1, PGK1 (Homo sapiens, UniProt P00558); assay: PGK1 and GAPDH coupled enzyme assay, IC50 determination; type: biochemical
T1 sequence (P00558 1-417): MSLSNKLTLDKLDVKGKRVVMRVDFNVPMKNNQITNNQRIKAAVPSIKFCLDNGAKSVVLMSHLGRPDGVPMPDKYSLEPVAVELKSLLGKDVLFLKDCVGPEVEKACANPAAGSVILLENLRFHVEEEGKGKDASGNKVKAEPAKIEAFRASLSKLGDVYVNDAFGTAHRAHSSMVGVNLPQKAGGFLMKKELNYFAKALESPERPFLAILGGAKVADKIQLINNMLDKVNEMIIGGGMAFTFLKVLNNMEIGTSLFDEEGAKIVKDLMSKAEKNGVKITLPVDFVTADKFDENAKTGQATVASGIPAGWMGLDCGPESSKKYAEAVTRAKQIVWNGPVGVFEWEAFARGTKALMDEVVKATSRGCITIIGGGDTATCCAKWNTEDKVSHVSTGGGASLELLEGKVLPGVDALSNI
Summary of the method: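 His-tagged PGK1 was expressed from pET28a in E. coli BL21(DE3) pLysS (0.4 mmol/L IPTG, 3 h) and nickel-purified. PGK1 at 0.4 nmol/L was preincubated with test compound (DMSO, various concentrations) for 10 min at room temperature with shaking. OD340 was read every 15 s for 15 min at 37 °C; V0 came from the first 3 min, and inhibition was expressed as % of the DMSO V0.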

PGK1 [3] = target: T1, PGK1; assay: Protein thermal shift assay; type: binding; conditions: Figs. S1I-J
Summary of the method: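 Recombinant PGK1 at 3 μmol/L was mixed with 5× SYPRO Orange and test compound or DMSO in 20 μL of 50 mmol/L HEPES pH 7.4, 150 mmol/L NaCl, 1 mmol/L DTT. Fluorescence was followed during thermal melting in a real-time PCR instrument, and Tm was derived with the instrument's thermal-shift software.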

PGK1 [4] = target: T1, PGK1; assay: Steady-state kinetic assay in the presence of gradient compound concentrations; type: biochemical
[5] = test system: LPS-induced IL-1β, IL-6, TNFα; conditions: cited from earlier work; for pro-inflammatory cytokine production: PKM2-targeted compounds

CC(C)[C@H](CO)Nc1nc(Nc2cccc(Cl)c2)c2ncn(C(C)C)c2n1 [purvalanol A]
IC50 (PGK1 [1]): 2500 nM
IC50 (PGK1 [2]): 1960 nM

CN(C)C(=O)CCSC(SCCC(=O)O)c1cccc(/C=C/c2ccc3ccc(Cl)cc3n2)c1 (stereo not shown) [MK-571]
IC50 (PGK1 [2]): 25200 nM

CCOC(=O)c1nc2cc(Cl)c(Cl)cc2nc1N1CCCN(C(=O)CC)CC1 [LTP-10, ethyl 6,7-dichloro-3-(4-propionyl-1,4-diazepan-1-yl)quinoxaline-2-carboxylate]
PGK1 thermal stability (PGK1 [3]): stabilized
IC50 (PGK1 [2]): 2300 nM
Ki (PGK1 [4]; Ki, ATP competitive, varying ATP, saturating 3-PG, competitive model): 2590 ± 10 nM
mode of inhibition versus ATP (PGK1 [4]; Km of ATP increases, Vmax unchanged): ATP competitive inhibitor
mode of inhibition versus 3-PG (PGK1 [4]; Vmax decreases, Km of 3-PG unchanged): noncompetitive inhibition

Cn1c2cc([S+](C)[O-])sc2c2cnn(Cc3cccc(N)c3)c(=O)c21 (stereo not shown) [TEPP-46]
pro-inflammatory cytokine production [5]: only inhibit IL-1β production

OCC1OC(O)CC(O)C1O (stereo not shown) [Compound 2-DG]
LPS-induced IL-1β ([5]; previous studies): blocks
transcription of IL-6 and TNFα ([5]; previous studies): unaffected

c1cc(-c2cnn3cc(-c4ccc(OCCN5CCCCC5)cc4)cnc23)ccn1 [dorsomorphin]
IC50 (PGK1 [2]): 6720 nM

Nc1cccc(S(=O)(=O)N2CCCN(S(=O)(=O)c3ccc4c(c3)OCCO4)CC2)c1 [DASA-58]
pro-inflammatory cytokine production [5]: only inhibit IL-1β production
